Reference: PMC13645671 (Nature, 2026)

Tests used:
[1] = test system: LPS-primed human THP-1 monocytic cells; test: Nigericin-induced pyroptosis, LDH release; assay type: cell-based; conditions: LPS-primed THP-1 cells, 25 µM compound
Method in brief: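 THP-1 cells in Opti-MEM with 0.1% FBS were primed for 4 h with 1 µg/ml ultrapure LPS (E. coli O111:B4). They were then stimulated for 2 h with 5 µM nigericin, with or without 25 µM test compound. LDH release was measured by CytoTox 96 and given as a percentage of maximal release by 0.1% Triton X-100.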

[2] = test system: THP-1 cells expressing FKBP–caspase-4; test: B/B-induced FKBP–caspase-4 pyroptosis, LDH release; assay type: cell-based, human; conditions: FKBP–caspase-4 THP-1 cells, 50 nM B/B, 10 µM compound
Method in brief: (§1)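 Unprimed THP-1 cells stably expressing FKBP–caspase-4 or FKBP–caspase-11 were seeded in Opti-MEM with 0.1% FBS. Cells were dimerised with 50 nM B/B, with or without 10 µM test compound, for the indicated times. LDH in the medium was measured by CytoTox 96 and expressed as a percentage of maximal release by 0.1% Triton X-100.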

[3] = test system: THP-1 cells expressing FKBP–caspase-11; test: B/B-induced FKBP–caspase-11 pyroptosis, LDH release; assay type: cell-based, human; conditions: FKBP–caspase-11 THP-1 cells, 50 nM B/B, 10 µM compound
Method in brief: as §1

CC(C)(O)c1coc(S(=O)(=O)NC(=O)Nc2c3c(cc4c2CCC4)CCC3)c1 [MCC950]
nigericin-induced cell lysis (LDH release), in words [1]: inhibited

C[C@H](NC(=O)C(=O)Nc1ccccc1C(C)(C)C)C(=O)N[C@@H](CC(=O)O)C(=O)COc1c(F)c(F)cc(F)c1F [Emricasan, N-[2-(1,1-dimethylethyl)phenyl]-2-oxoglycyl-N-[(1S)-1-(carboxymethyl)-2-oxo-3-(2,3,5,6-tetrafluorophenoxy)propyl]-L-alaninamide]
nigericin-induced cell lysis (LDH release), in words [1]: inhibited
cell death induced by caspase-4, in words [2]: inhibited
cell death induced by caspase-11, in words [3]: inhibited
